Reference: ChEMBL document CHEMBL4627416, “Generation of Leads for γ-Secretase Modulation” (J Med Chem, 2020)
Values belong to the compound of their own block, whether it stands above or below them. The source made the active and inactive calls. No cut-off for these calls is given here.

How the values were obtained:
[1] = Drug level in plasma of CD rat at 30 mg/kg, po measured after 3 hrs; type: ADME, organism-based
Outline: (§1)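 Male CD rats dosed orally at 3, 10 or 30 mg/kg. Total drug concentrations measured in plasma and brain 3 h after the dose. Values are geometric means of 10 (3 mg/kg), 15 (10 mg/kg) and 5 (30 mg/kg) animals.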

Rattus norvegicus [2] = assay: Reduction of Abeta42 protein level in CD rat at 30 mg/kg, po measured after 3 hrs relative to control; type: functional; design: scale not given: the % may be the effect or the level left
Outline: (§2)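 Male CD rats given a single oral dose (1-30 mg/kg). CSF Aβ42 measured 3 h after the dose and expressed as reduction relative to control levels. In the dose-response study, geometric means are of 29 animals (3 and 10 mg/kg groups) and 10 animals (30 mg/kg group).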

HEK293 = assay: Effect on total Abeta40 levels in HEK293 cells transfected with human APP with Swedish and London familial AD mutation incubated for 5 hrs by sandwich immuno-assay; type: functional, cell-based; conditions: HEK293, 5 h
[3] = Apparent permeability of the compound; type: ADME; conditions: not told
[4] = Drug level in brain of CD rat at 30 mg/kg, po measured after 3 hrs; type: ADME, organism-based; conditions: read-out: Drug uptake; outline: as §1
[5] = biological target: Voltage-gated inwardly rectifying potassium channel KCNH2 (Homo sapiens, UniProt Q12809); assay: Inhibition of MK499 binding to human ERG
Chain of Voltage-gated inwardly rectifying potassium channel KCNH2 (Q12809 whole entry): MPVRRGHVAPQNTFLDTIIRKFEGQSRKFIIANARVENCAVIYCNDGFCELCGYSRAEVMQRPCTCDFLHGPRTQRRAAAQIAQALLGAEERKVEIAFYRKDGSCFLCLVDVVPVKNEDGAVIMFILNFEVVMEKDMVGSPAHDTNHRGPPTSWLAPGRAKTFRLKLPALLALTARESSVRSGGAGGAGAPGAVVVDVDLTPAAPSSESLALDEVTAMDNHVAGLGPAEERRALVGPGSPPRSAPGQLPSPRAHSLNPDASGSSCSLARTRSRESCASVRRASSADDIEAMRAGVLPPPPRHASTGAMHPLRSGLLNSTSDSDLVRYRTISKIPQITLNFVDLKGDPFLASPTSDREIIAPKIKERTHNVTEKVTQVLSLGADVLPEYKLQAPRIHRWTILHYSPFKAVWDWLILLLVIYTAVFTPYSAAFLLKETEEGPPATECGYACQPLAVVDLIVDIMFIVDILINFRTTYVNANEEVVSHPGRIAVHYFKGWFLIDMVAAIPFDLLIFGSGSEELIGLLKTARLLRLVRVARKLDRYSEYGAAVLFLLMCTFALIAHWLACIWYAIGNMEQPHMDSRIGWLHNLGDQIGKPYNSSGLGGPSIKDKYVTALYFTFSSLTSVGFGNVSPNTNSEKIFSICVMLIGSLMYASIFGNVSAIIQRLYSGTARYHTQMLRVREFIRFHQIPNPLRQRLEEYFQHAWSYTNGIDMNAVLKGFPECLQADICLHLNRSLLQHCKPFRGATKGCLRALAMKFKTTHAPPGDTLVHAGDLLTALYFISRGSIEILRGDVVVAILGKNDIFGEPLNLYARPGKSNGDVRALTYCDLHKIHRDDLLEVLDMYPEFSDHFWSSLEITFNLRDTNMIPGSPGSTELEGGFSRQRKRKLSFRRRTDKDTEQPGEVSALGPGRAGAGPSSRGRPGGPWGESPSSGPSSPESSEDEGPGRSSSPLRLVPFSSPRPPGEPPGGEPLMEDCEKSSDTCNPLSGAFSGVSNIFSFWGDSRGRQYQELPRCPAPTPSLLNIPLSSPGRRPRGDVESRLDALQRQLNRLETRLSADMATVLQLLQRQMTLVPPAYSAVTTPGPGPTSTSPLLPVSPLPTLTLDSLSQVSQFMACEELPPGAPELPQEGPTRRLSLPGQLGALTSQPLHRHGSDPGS

[6] = biological target: T1, Nuclear receptor subfamily 1 group I member 2 (Homo sapiens, UniProt O75469); assay: Inhibition of PXR (unknown origin); type: ADME
T1 sequence (O75469 whole entry): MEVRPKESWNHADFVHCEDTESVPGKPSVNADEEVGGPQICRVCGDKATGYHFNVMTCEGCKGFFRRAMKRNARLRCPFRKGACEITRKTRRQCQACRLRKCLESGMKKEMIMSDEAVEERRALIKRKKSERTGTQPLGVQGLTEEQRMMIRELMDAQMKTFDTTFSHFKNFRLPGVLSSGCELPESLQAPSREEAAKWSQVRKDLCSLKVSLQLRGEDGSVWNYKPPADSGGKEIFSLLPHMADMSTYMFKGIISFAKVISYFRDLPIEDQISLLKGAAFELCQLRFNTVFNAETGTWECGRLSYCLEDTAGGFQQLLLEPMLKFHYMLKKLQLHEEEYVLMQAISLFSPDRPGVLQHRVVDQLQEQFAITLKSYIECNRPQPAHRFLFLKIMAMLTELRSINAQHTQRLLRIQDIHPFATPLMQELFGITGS

Cytochrome P450 2D6 = Cytochrome P450 2D6 (Homo sapiens, UniProt P10635); assay: Inhibition of CYP2D6 (unknown origin); type: ADME
Chain of Cytochrome P450 2D6 (P10635 whole entry): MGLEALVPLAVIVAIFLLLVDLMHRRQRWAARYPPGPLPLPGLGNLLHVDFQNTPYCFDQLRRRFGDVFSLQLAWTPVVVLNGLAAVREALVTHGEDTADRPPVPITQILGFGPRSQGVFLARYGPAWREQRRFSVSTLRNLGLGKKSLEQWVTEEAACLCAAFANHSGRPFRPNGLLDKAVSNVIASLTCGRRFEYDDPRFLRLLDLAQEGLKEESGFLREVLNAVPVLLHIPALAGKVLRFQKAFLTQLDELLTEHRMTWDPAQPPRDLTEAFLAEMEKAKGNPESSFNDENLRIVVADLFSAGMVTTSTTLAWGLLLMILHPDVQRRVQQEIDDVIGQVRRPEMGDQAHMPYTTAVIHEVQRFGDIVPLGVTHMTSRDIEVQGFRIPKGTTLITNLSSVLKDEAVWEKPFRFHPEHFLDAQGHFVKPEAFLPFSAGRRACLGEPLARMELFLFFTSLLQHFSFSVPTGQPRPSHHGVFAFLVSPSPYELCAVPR

Gamma-secretase = assay: Modulation of gamma secretase in HEK293 cells transfected with human APP with Swedish and London familial AD mutation assessed as reduction in Abeta42 levels incubated for 5 hrs by sandwich immuno-assay; type: cell-based
Cytochrome P450 3A4 = Cytochrome P450 3A4 (Homo sapiens, UniProt P08684); assay: Inhibition of CYP3A4 (unknown origin); type: ADME
Chain of Cytochrome P450 3A4 (P08684 whole entry): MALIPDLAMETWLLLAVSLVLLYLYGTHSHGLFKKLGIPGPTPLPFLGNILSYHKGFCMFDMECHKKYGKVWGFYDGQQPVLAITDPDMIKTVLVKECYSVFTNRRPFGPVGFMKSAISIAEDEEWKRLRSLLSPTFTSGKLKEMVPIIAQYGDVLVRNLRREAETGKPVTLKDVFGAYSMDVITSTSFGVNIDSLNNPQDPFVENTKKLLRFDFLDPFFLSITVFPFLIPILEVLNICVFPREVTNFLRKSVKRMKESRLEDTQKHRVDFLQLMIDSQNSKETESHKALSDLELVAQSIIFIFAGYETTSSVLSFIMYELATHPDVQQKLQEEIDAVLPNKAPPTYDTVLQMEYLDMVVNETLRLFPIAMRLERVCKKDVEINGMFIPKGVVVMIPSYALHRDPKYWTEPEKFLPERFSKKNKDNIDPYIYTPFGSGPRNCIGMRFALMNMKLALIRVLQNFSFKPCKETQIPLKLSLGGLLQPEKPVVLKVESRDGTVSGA

Cytochrome P450 2C9 = Cytochrome P450 2C9 (Homo sapiens, UniProt P11712); assay: Inhibition of CYP2C9 (unknown origin); type: ADME
Chain of Cytochrome P450 2C9 (P11712 whole entry): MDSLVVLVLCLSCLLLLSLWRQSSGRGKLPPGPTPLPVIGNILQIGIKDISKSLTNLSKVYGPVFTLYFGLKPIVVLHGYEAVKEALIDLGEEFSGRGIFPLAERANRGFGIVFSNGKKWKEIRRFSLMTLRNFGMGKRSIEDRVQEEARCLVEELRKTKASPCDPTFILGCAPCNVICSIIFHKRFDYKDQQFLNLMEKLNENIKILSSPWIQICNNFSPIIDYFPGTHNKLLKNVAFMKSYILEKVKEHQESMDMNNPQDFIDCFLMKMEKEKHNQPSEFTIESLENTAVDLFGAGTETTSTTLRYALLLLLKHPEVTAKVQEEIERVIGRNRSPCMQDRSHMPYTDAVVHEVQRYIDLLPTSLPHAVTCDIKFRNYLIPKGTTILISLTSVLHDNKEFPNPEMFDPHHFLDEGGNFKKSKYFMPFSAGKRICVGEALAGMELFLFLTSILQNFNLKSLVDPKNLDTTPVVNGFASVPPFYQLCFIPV

[7] = Selectivity index, ratio of IC50 for effect on total Abeta40 levels in HEK293 cells transfected with human APP with Swedish and London familial AD mutation incubated for 5 hrs by sandwich immuno-assay to IC50 for modulation of gamma secretase in HEK293 cells transfected with human APP with Swedish and London familial AD mutation assessed as reduction in Abeta42 levels incubated for 5 hrs by sandwich immuno-assay
[8] = Drug level in brain of CD rat at 10 mg/kg, po measured after 3 hrs; type: ADME, organism-based; conditions: read-out: Drug uptake; outline: as §1
[9] = Drug level in brain of CD rat at 3 mg/kg, po measured after 3 hrs; type: ADME, organism-based; conditions: read-out: Drug uptake; outline: as §1
[10] = MRT in CD rat at 1 mg/kg, iv; type: ADME, organism-based; conditions: in vivo
Outline: (§3)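 Male CD rats, single 1 mg/kg intravenous dose. Clearance, steady-state volume of distribution and mean residence time taken from the plasma concentration-time data. Values are the average of two experiments.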

[11] = Protein binding in rat plasma; type: ADME, cell-free; conditions: read-out: PPB (converted)
Rattus norvegicus [12] = assay: Reduction of Abeta42 protein level in CD rat at 3 mg/kg, po measured after 3 hrs relative to control; type: functional; design: scale not given: the % may be the effect or the level left; outline: as §2
[13] = Drug level in plasma of CD rat at 3 mg/kg, po measured after 3 hrs; type: ADME, organism-based; outline: as §1
[14] = Oral bioavailability CD rat at 2 mg/kg; type: ADME, organism-based; conditions: in vivo
Outline: (§4)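 Male CD rats, single 2 mg/kg oral dose. Plasma drug concentration-time profile used for AUC(0-∞), Cmax and oral bioavailability (F%). Values are the average of two experiments.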

[15] = Drug level in plasma of CD rat at 10 mg/kg, po measured after 3 hrs; type: ADME, organism-based; outline: as §1
[16] = AUC (0 to infinity) in CD rat at 2 mg/kg, po; type: ADME, organism-based; design: dose 2 mg/kg, route oral, time infinity; conditions: in vivo; outline: as §4
Rattus norvegicus [17] = assay: Reduction of Abeta42 protein level in CD rat at 1 mg/kg, po measured after 3 hrs relative to control; type: functional, organism-based; outline: as §2
[18] = system: rat MDR1A (P-glycoprotein); assay: Efflux ratio in pig LLC-PK1 cells transfected with rat MDR1A; type: ADME, cell-based, Sus scrofa
Outline: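 Rat P-gp efflux measured in LLC-PK1 cells transfected with rat MDR1A. Reported as the ratio of B-to-A over A-to-B transport.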

[19] = Volume of distribution at steady state in CD rat at 1 mg/kg, iv; type: ADME, organism-based; conditions: in vivo, read-out: Vdss; outline: as §3
Rattus norvegicus [20] = assay: Reduction of Abeta42 protein level in CD rat at 3 to 30 mg/kg, po measured after 3 hrs relative to control; type: functional, organism-based; outline: as §2
[21] = Clearance in CD rat at 1 mg/kg, iv; type: ADME, organism-based; conditions: in vivo; outline: as §3
Rattus norvegicus [22] = assay: Reduction of Abeta42 protein level in CD rat at 10 mg/kg, po measured after 3 hrs relative to control; type: functional; design: scale not given: the % may be the effect or the level left; outline: as §2
[23] = Cmax in CD rat at 2 mg/kg, po; type: ADME, organism-based; design: dose 2 mg/kg, route oral; conditions: in vivo; outline: as §4

SMILES: COc1cc(C2=CC3=NO[C@H](c4cc(F)c(F)c(F)c4)CN3CCC2)ccc1-n1cnc(C)c1
concentration at 3 h [1]: 14.2 µM | Activity (Rattus norvegicus [2]): 52% | IC50 (HEK293): 14 µM | Papp [3]: 22 ×10⁻⁶ cm/s | concentration at 3 h [4]: 2.1 µM | IC50 [5]: 3.35 µM | IC50 [6]: > 30 µM | IC50 (Cytochrome P450 2D6): 48 µM | IC50 (Gamma-secretase): 0.107 µM | IC50 (Cytochrome P450 3A4): 34 µM | IC50 (Cytochrome P450 2C9): 18 µM

SMILES: COc1cc(/C=C2\CCCN3C2=NO[C@H](c2cc(F)c(F)c(F)c2)[C@@H]3CO)ccc1-n1cnc(C)c1
IC50 (HEK293): 15 µM | Ratio IC50 [7]: 221 | IC50 (Gamma-secretase): 0.069 µM

SMILES: COc1cc(/C=C2\CCCN3CC(c4cc(F)c(F)c(F)c4)ON=C23)ccc1-n1cnc(C)c1 (stereo not given)
IC50 (Gamma-secretase): 0.048 µM

SMILES: COc1cc(/C=C2\CCCN3C2=NO[C@]3(CO)c2ccc(F)cc2)ccc1-n1cnc(C)c1
IC50 (Gamma-secretase): 0.029 µM

SMILES: COc1cc(C2=CC3=NOC[C@H](c4cc(F)c(F)c(F)c4)N3CCC2)ccc1-n1cnc(C)c1
concentration at 3 h [1]: 1.4 µM | IC50 (HEK293): 16 µM | Papp [3]: 23 ×10⁻⁶ cm/s | concentration at 3 h [4]: 1.3 µM | IC50 [5]: 2.61 µM | IC50 [6]: > 15 µM | IC50 (Cytochrome P450 2D6): 8 µM | IC50 (Gamma-secretase): 0.143 µM | IC50 (Cytochrome P450 3A4): 30 µM | IC50 (Cytochrome P450 2C9): 8 µM

SMILES: COc1cc(C2=NOCC3C(Oc4ccc(Cl)cc4C(F)(F)F)CCCN23)ccc1-n1cnc(C)c1 (stereo not given)
IC50 (Gamma-secretase): 0.015 µM

SMILES: COc1cc(/C=C2\CCCN3C2=NO[C@H](c2cc(F)cc(F)c2)[C@@H]3C(C)C)ccc1-n1cnc(C)c1
IC50 (HEK293): 19 µM | Ratio IC50 [7]: 174 | IC50 (Gamma-secretase): 0.113 µM

SMILES: COc1cc(/C=C2\CCCN3C2=NOC[C@@H]3c2ccc(F)cc2)ccc1-n1cnc(C)c1
IC50 (Gamma-secretase): 0.033 µM

SMILES: COc1cc(/C=C2\CCCN3C2=NO[C@H](c2cc(F)c(F)c(F)c2)[C@@H]3C)ccc1-n1cnc(C)c1
concentration at 3 h [1]: 13.1 µM | Activity (Rattus norvegicus [2]): 80% | IC50 (HEK293): > 20 µM | Papp [3]: 14 ×10⁻⁶ cm/s | concentration at 3 h [4]: 11.1 µM | Ratio IC50 [7]: >367 | IC50 [5]: 1.61 µM | IC50 [6]: > 10 µM | IC50 (Cytochrome P450 2D6): 49 µM | IC50 (Gamma-secretase): 0.055 µM | IC50 (Cytochrome P450 3A4): 29 µM | IC50 (Cytochrome P450 2C9): 37 µM

SMILES: COc1cc(-c2nnc3n2CCCN3C(C)c2cc(F)c(F)c(F)c2)ccc1-n1cnc(C)c1 (stereo not given)
IC50 (Gamma-secretase): 0.116 µM

The remaining compounds from weak to strong by IC50 (Gamma-secretase), led by results:

IC50 (Gamma-secretase): 9.29 µM
SMILES: COc1cc(/C=C2\CCCN3C2=NO[C@@H](c2cc(F)cc(F)c2)[C@@H]3C)ccc1-n1cnc(C)c1
IC50 (HEK293): > 20 µM

IC50 (Gamma-secretase): 1.55 µM
SMILES: COc1cc(C(=O)N2CCCC(Cc3ccc(F)cc3)C2)ccc1-n1cnc(C)c1 (stereo not given)

IC50 (Gamma-secretase): 0.512 µM
SMILES: COc1cc(C2=CC3=NOC(CO)(c4ccc(F)cc4)N3CCO2)ccc1-n1cnc(C)c1 (stereo not given)

IC50 (Gamma-secretase): 0.462 µM
SMILES: CCC(NC(=O)/C=C/c1ccc(-n2cnc(C)c2)c(OC)c1)c1ccc(F)cc1 (stereo not given)

IC50 (Gamma-secretase): 0.4 µM
SMILES: COc1cc(C2=NOCC3C(Oc4cc(F)cc(F)c4)CCCN23)ccc1-n1cnc(C)c1 (stereo not given)

concentration at 3 h [1]: 8.8 µM | concentration at 3 h [8]: 4.2 µM | concentration at 3 h [9]: 0.81 µM | Papp [3]: 17 ×10⁻⁶ cm/s | concentration at 3 h [4]: 7.5 µM | MRT [10]: 1.7 h | fraction unbound [11]: 0.005 | concentration at 3 h [13]: 0.91 µM | bioavailability [14]: 79% | concentration at 3 h [15]: 4.83 µM | AUC(0-inf) [16]: 8 µM·h | efflux ratio [18]: 2.46 | Vd [19]: 1.1 L/kg | IC50 [6]: 15 µM | clearance [21]: 10 mL/min/kg | IC50 (Cytochrome P450 2D6): 49 µM | IC50 (Gamma-secretase): 0.052 µM | IC50 (Cytochrome P450 3A4): 16 µM | Cmax [23]: 1.3 µM | IC50 (Cytochrome P450 2C9): 33 µM
SMILES: COc1cc(/C=C2\CCCN3C2=NO[C@H](c2cc(F)cc(F)c2)[C@@H]3C)ccc1-n1cnc(C)c1
Activity (Rattus norvegicus [2]): 73% | IC50 (HEK293): 12 µM | Activity (Rattus norvegicus [12]): 24% | Ratio IC50 [7]: 248 | Activity (Rattus norvegicus [17]): inactive | IC50 [5]: 2.01 µM | Activity (Rattus norvegicus [20]): Dose-dependent effect | Activity (Rattus norvegicus [22]): 52%

IC50 (Gamma-secretase): 0.039 µM
SMILES: COc1cc(/C=C2\CCCN3C2=NOCC[C@@H]3c2cc(F)c(F)c(F)c2)ccc1-n1cnc(C)c1

IC50 (Gamma-secretase): 0.037 µM
SMILES: COc1cc(/C=C2\CCCN3C2=NOC[C@@H]3c2cc(F)c(F)c(F)c2)ccc1-n1cnc(C)c1
